Shown are actives, neighbours in structure and some others; about 1.1% of the full set was active somewhere.
CAL PDZ FP-1 – inhibitors of human CAL PDZ peptide binding. Q9HD26. purified CAL PDZ, TMR-peptide fluorescence polarization, 1 h. inhibition, % at 20 µM. 0.02% of 330,000 active. AID 504414;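 active = highest replicate inhibition of at least 40%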;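 also: plate controls were DMSO neutral control wells for no effect and unlabeled competitor peptide control wells for full effect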
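Material: tagged CAL PDZ domain; buffer or medium: 25 mM sodium phosphate pH 7.4, 150 mM NaCl, TCEP, IgG, Thesit; compound dosing: single point, 20 µM; schedule: 1 h incubation at room temperature before polarization reading; measured by: FP readout, S and P plane fluorescence; read-out basis: percent inhibition from loss of millipolarization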
miR122 inh – miR-122 inhibition in Huh7 cells; 0.3% of 340,000 active; AID 602342; Huh7 miR-122 Renilla luciferase sensor, 48 h; neutral wells = 0, positive control = 100; activation (reporter increase), % at 12.5 µM;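 active = mean replicate activation score at least 90 and every replicate individually at or above 90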;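 also: higher luciferase means less miR-122 activity so hits act as miR-122 inhibitors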
CAL PDZ FP-2 – inhibitors of human CAL PDZ peptide binding | Q9HD26 | purified CAL PDZ, TMR-peptide fluorescence polarization, 1 h | inhibition, % at 24.9 µM | 0.92% of 300,000 active | AID 602252;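 active = mean inhibition of at least 30% with at least half of replicates also reaching 30%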;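 also: 0% = DMSO neutral control and 100% = excess unlabeled competitor peptide PRC23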
PglD DTNB – inhibitors of Campylobacter jejuni PglD acetyltransferase | 0.098% of 360,000 active | inhibition, % at 12.5 µM | purified PglD enzyme, DTNB colorimetric CoA detection; in the data active = inhibition above about 16%, passing the limit was not always enough
Cneo AK release – causes C. neoformans cell lysis; AID 651654; 0.2% of 360,000 active; adenylate kinase release luminescence, 4 h; normalised: neutral wells 0, clomiphene wells 100; lysis activity, % at 15 µM;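 active = mean lysis activity across replicates of at least 80%, whatever share of replicates individually reach that level; inactive = mean lysis activity below 80%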
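Test system: log-phase Cryptococcus neoformans yeast cells; Quantity: yeast cell density of 5 × 10^6 cells/mL; Buffer or medium: YPD; Doses: single compound concentration per well; Timing: 4 h at 37 °C static, read 1 h later; Measured by: AK luminescence; Read-out basis: lysis from increased AK signal; Control set: Clomiphene as positive control.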
Active calls of the source: *; [ ] = another dose, or the depositor's remark.

`Cc1ccc(C(C)C)c(OC/C(O)=C(\C#N)c2nc3ccccc3[nH]2)c1` gave CAL PDZ FP-1 0 and CAL PDZ FP-2 63*.
`CC(C1CC1)N(Cc1ccccc1)C(=S)Nc1ccccc1Cl` (stereo unspecified) gave CAL PDZ FP-1 -1, miR122 inh 6 and CAL PDZ FP-2 88*.
CCOC(=O)C1=C(CC)Nc2ccccc2N/C1=N\S(=O)(=O)c1cccc(C(C)=O)c1 was read as CAL PDZ FP-1 0, miR122 inh -7, CAL PDZ FP-2 55*, PglD DTNB -3 and Cneo AK release 3.
O=c1cc(Cl)nc2ccccn12 was read as CAL PDZ FP-1 0, miR122 inh -5, CAL PDZ FP-2 38*, PglD DTNB 0 and Cneo AK release -1.
Cc1cc(C)nc(NCC(O)COc2ccccc2C)n1 (stereo unspecified) was read as CAL PDZ FP-1 0, miR122 inh 1, CAL PDZ FP-2 -1, PglD DTNB 4 and Cneo AK release 0.
For C[C@@H]1CN([C@@H](C)CO)C(=O)Cc2cc(NC(=O)CCCN(C)C)ccc2O[C@H]1CN(C)S(C)(=O)=O the results were miR122 inh -5[16.7 µM], PglD DTNB 0 and Cneo AK release -6.
For CC(C)NC(=O)Nc1ccc2c(c1)CC(=O)N([C@@H](C)CO)C[C@@H](C)[C@@H](CN(C)Cc1ccc(Oc3ccccc3)cc1)O2 the results were miR122 inh -2[16.7 µM], PglD DTNB 6 and Cneo AK release 109*.
`CCN(C(=O)COC(=O)CCc1ccc(OC)cc1)c1c(N)n(Cc2ccccc2)c(=O)[nH]c1=O` gave CAL PDZ FP-1 -1, miR122 inh -5, CAL PDZ FP-2 44*, PglD DTNB 0 and Cneo AK release -1.
O=C(O)C[C@@H]1C[C@H]2c3cc(NC(=O)Cc4ccncc4)ccc3O[C@H]2[C@H](CO)O1 was read as miR122 inh 1[16.7 µM], PglD DTNB -1 and Cneo AK release 3.
Screening O=C(N[C@H]1CC[C@@H](CCn2cc(-c3ccccc3)nn2)O[C@@H]1CO)c1cnccn1 returned PglD DTNB 3 and Cneo AK release 93*.
CO[C@H]1CN(C)C(=O)c2cc(NC(=O)Nc3c(C)noc3C)ccc2OC[C@@H](C)NC[C@@H]1C was read as miR122 inh -1[16.7 µM], PglD DTNB 0 and Cneo AK release 1.
For C[C@H](CO)N1C[C@H](C)[C@H](CN(C)S(=O)(=O)c2ccccc2)Oc2ccc(NS(=O)(=O)c3ccc(F)cc3)cc2C1=O the results were miR122 inh 61[16.7 µM], PglD DTNB 2 and Cneo AK release 104*.
O=C(c1nc2ccccn2c1CNCCCn1ncc2ccccc21)N1CCOCC1 was read as CAL PDZ FP-1 0 and CAL PDZ FP-2 9.
For O=C(COc1ccccc1)Nc1nnc(-c2ccco2)o1 the results were CAL PDZ FP-1 0, miR122 inh -4, CAL PDZ FP-2 -1, PglD DTNB 0 and Cneo AK release 14.
Screening Cc1noc(C)c1S(=O)(=O)N(C)C[C@H]1Oc2ccc(NS(=O)(=O)c3ccc(F)cc3)cc2CC(=O)N([C@@H](C)CO)C[C@@H]1C returned miR122 inh 3[16.7 µM].
Cc1cc(C=C(C#N)C#N)c(C)n1-c1ccccc1 was read as CAL PDZ FP-1 1, miR122 inh -3, CAL PDZ FP-2 -4, PglD DTNB -1 and Cneo AK release 0.
For Cc1ccc(S(=O)(=O)N[C@@H]2CC[C@H](CC(=O)NCCc3ccncc3)O[C@H]2CO)cc1 the results were PglD DTNB 0 and Cneo AK release -1.
CCCC(=O)Nc1ccc2c(c1)C(=O)N(C)C[C@H](OC)[C@@H](C)CN(C(=O)c1cccnc1)[C@H](C)CO2 was read as PglD DTNB 2 and Cneo AK release 90*.
`COc1cccc(C(=O)NC2CC3CCC(C2)N3Cc2ccccc2)c1` (stereo unspecified) gave CAL PDZ FP-1 -1, miR122 inh -1, CAL PDZ FP-2 39*, PglD DTNB 2 and Cneo AK release 4.
Cn1nnnc1SCc1cccc2ccccc12 was read as CAL PDZ FP-2 34*.
`O=C(C[C@@H]1CC[C@H]2[C@@H](COC[C@H](O)CN2Cc2ccccc2F)O1)NC1CCC1` gave miR122 inh 7[16.7 µM], PglD DTNB 19 and Cneo AK release 97*.

Screening data from PubChem BioAssay.
